High-throughput results: PubChem BioAssay, Sanford-Burnham Center for Chemical Genomics
Most compounds without a hit are left out; they make up all but 4.4% or so of the library.
SENP1 inh: inhibitors of human SENP1 SUMO protease catalytic domain; Q9P0U3; recombinant SENP1 catalytic domain, CyPet-SUMO1-YPet FRET cleavage; inhibition, % at 10 µM; 0.21% of 360,000 active; AID 624204;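 active means inhibition at least 30% at 10 µM, raw YFP signal under a set limit, fluorescence ratio 0.5 to 1.5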;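 further: 0% = enzyme with DMSO and 100% = no enzyme wells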
Target sequence (Q9P0U3 419-644 limits assumed): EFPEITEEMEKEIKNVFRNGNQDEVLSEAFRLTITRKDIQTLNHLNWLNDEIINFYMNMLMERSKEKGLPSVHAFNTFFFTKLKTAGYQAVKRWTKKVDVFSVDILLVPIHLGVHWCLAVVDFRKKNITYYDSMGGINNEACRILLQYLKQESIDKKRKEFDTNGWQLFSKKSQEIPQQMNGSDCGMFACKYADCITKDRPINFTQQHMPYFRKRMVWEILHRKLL
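Material – human SENP1 catalytic domain · Input – SENP1 enzyme, 20 pM final · Compound dosing – single concentration of 10 µM compound, 0.5% DMSO final · Timing – enzyme reaction for 50 min at room temperature, dark · Measured by – FRET fluorescence in CFP and YFP emission channels · Control set – no-enzyme wells low, DMSO-plus-enzyme wells high control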
MPTP block: permeability transition pore inhibition. isolated mouse mitochondria, Ca2+ swelling absorbance, 30 min. inhibition, % at 10 µM. AID 602449. 1.4% of 360,000 active;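 active means inhibition of 50% or more, scaled per plate between neutral and stimulator controls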;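 further: 0% = DMSO wells given calcium and 100% = 1 mM EGTA wells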
EBI2 antag: blocks human EBI2 receptor beta-arrestin signaling. P32249. EBI2 beta-arrestin recruitment, luminescence, 7a,25-OHC stimulated. inhibition, % at 5 µM. 0.81% of 360,000 active. AID 651636; in the data active means inhibition above about 38%;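 further: enzyme fragment complementation signal reports receptor beta-arrestin coupling in cells; 0% = agonist plus DMSO wells and 100% = wells without agonist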
Target sequence (P32249 whole entry, looked up, the tested form may be a part): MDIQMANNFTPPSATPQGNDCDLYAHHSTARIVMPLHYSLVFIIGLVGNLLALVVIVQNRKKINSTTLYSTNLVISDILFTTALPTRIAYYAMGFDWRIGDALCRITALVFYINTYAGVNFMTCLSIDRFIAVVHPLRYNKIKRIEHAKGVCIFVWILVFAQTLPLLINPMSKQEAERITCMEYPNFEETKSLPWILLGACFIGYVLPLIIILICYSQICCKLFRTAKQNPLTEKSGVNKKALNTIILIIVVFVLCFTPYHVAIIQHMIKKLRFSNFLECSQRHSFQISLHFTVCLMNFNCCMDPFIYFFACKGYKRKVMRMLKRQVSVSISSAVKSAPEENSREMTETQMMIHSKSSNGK
GRIN3A LBD mod: modulators (binders) of human NR3A ligand-binding domain; NR3A LBD differential scanning fluorimetry, Tm shift; 0% = protein alone, 100% = glycine-bound protein; Tm shift relative to glycine control, % at 25 µM; 2.5% of 340,000 active; AID 1259313;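 active means melting temperature shift of at least 10% of the positive control shift, at one fixed dose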
Rh123 counter: Rhodamine 123 counter-screen of mitochondrial pore hits; 78% of 5,000 active; isolated mitochondria, membrane potential, Rhodamine 123 fluorescence; shares compounds with MPTP block; inhibition, % at 10 µM; in the data active means inhibition above about 22%;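 further: 0% = DMSO vehicle and 100% = positive control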
SENP1 inh conf: confirmation of human SENP1 SUMO protease inhibitors | recombinant SENP1, CyPet-SUMO1-YPet FRET cleavage | AID 651678 | 34% of 520 active | shares compounds with SENP1 inh | inhibition, % at 10 µM; in the data active means inhibition mostly above about 35%, no sharp cut-off; inactive means mostly below about 32%;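 further: 0% = enzyme with DMSO and 100% = no enzyme control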
SENP1 kin conf: SENP1 (human) inhibition, kinetic confirmation; 26% of 520 active; shares compounds with SENP1 inh; inhibition, % at 10 µM; AID 651690; recombinant SENP1, CyPet-SUMO1-YPet FRET kinetic cleavage; in the data active means inhibition mostly above about 32%, no sharp cut-off; inactive means mostly below about 29%;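 further: 0% = DMSO with enzyme and 100% = no enzyme substrate only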
EBI2 antag conf: EBI2 (human) antagonism, single concentration confirmation; inhibition, % at 5 µM; EBI2 beta-arrestin luminescence, 7a,25-OHC antagonism; AID 651997; shares compounds with EBI2 antag; 29% of 2,400 active;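 active means inhibition of at least 50%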
EBI2 agonist: activates EBI2, counter-screen for EBI2 antagonists; shares compounds with EBI2 antag; EBI2-expressing cells, agonist mode, luminescence, 60 min; 0% vehicle, 100% 7α,25-dihydroxycholesterol control; 2,400 tested, under 10 active; AID 652000; activation, % at 5 µM;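 active means activation of at least 50%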
bGal cs: inhibits E. coli beta-galactosidase, counter-screen for EBI2 antagonists; purified beta-galactosidase, luminescent Galacton Star, 15 min; inhibition, % at 5 µM; shares compounds with EBI2 antag; 1% of 2,400 active;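 active means replicate-average signal at least 3 plate SD below neutral wells, shown as high inhibition, flagging enzyme-inhibiting false positives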;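 further: 0% = DMSO wells with enzyme and 100% = wells lacking enzyme; higher means stronger loss of beta-gal luminescence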
* marks the source's active call; other numbers are inactive results; nt = no result shown.

SMILES	SENP1 inh	MPTP block	EBI2 antag	GRIN3A LBD mod	SENP1 inh conf	SENP1 kin conf	others
CC(=O)n1c2ccccc2c2c1c1ccccc1n2C	75*	-1	-1	0	-13	-11
N#Cc1ccc(-c2nc3ccc(Cl)cn3c2Cc2ccccc2C(F)(F)F)cc1	48*	0	33	nt	55*	45*
CCOC(=O)C1(Cc2ccc(Cl)cc2)CCN(C(C)Cc2ccc(O)c(OC)c2)CC1 (centres undefined)	1	95*	47*	-3	nt	nt	Rh123 counter=95*;EBI2 antag conf=17;EBI2 agonist=0;bGal cs=-8
CCOc1cc(/C=C2\N=C3CCCCCN3C2=O)ccc1O	39*	0	-3	-1	56*	50*
CCNC(=O)C(=O)NCC(c1cccs1)S(=O)(=O)c1ccc(C)cc1 (centres undefined)	1	-1	-1	-2	nt	nt
Cc1c(NC(=O)c2cccc(NC(=O)Cc3ccccc3F)c2)c(=O)n(-c2ccccc2)n1C	1	-2	2	-1	nt	nt
O=c1c2ccccc2ncn1CCOc1ccccc1[N+](=O)[O-]	1	0	-1	-1	nt	nt
COc1ccc(OC)c(/C=C2\SC(N3CCCCC3)=NC2=O)c1	-26	0	0	-2	nt	nt
Nc1cccc2c1C(=O)c1ccc(Cl)cc1C2=O	30*	3	-2	-6	33	16
COc1ccc(CC(=O)OCC(=O)Nc2ccc(Br)cc2)cc1	7	4	-21	-26	nt	nt
COC(=O)c1ccc2nc(NC(=O)C(C)(C)C)sc2c1	-17	1	-10	0	nt	nt
Clc1ccc2[nH]cc(-c3nnnn3-c3ccc4ccccc4c3)c2c1	-1	84*	45*	29*	nt	nt	Rh123 counter=77*;EBI2 antag conf=30;EBI2 agonist=2;bGal cs=5
COc1ccc(OC)c(NC(=O)CSCc2cnn(-c3ccccc3)c2-n2cccc2)c1	1	0	15	-2	nt	nt
O=C(Nc1ccccc1)c1nc[nH]c1C(=O)NCc1ccccc1	2	1	-30	-18	nt	nt
N#Cc1ccc(/C=C\c2nccc3c2[nH]c2ccccc23)cc1	-34	92*	48*	12*	nt	nt	Rh123 counter=67*;EBI2 antag conf=25;EBI2 agonist=2;bGal cs=3
CC1(C)CC(=O)C2=C(C1)Nc1ccccc1NC2c1ccccc1F (centres undefined)	36*	2	-10	0	-2	-1
CC(C)CN(C(=O)COC(=O)c1cc2c(s1)CCC2)C1CCS(=O)(=O)C1 (centres undefined)	-54	-1	1	-1	nt	nt
CC(=O)N1c2ccc(S(=O)(=O)NCCc3ccc(S(N)(=O)=O)cc3)cc2CC1C (centres undefined)	0	-2	-3	3	nt	nt
COCCn1ccc2c(OCC(=O)Nc3cc(OC)ccc3OC)cccc2c1=O	0	1	5	-1	nt	nt
COc1ccc(-c2noc(N3CCC(C(=O)NCc4ccccc4Cl)CC3)n2)cc1	1	-1	15	-3	nt	nt
COc1ccc(N2C(c3ccsc3)=Cc3cc4c(cc3C2c2c[nH]c3ccccc23)OCO4)cc1 (centres undefined)	11	2	7	nt	nt	nt
COc1ccc(S(=O)(=O)N(C)C[C@H]2Oc3c(NC(=O)Nc4ccccc4)cccc3C(=O)N([C@H](C)CO)C[C@@H]2C)cc1	1	1	7	-10	nt	nt
Cc1ccc(OCCNC(=O)c2cc(C(=O)NCCOc3ccc(C)cc3)cc([N+](=O)[O-])c2)cc1	0	74*	47*	-8	nt	nt	Rh123 counter=83*;EBI2 antag conf=30;EBI2 agonist=-1;bGal cs=-20
CCOC(=O)c1c(-c2cccs2)csc1NC(=O)CN(CC)CC	0	9	20	1	nt	nt
CC1CCCCN1C(=O)CSc1nnc(-c2ccco2)o1 (centres undefined)	0	0	-16	-2	nt	nt
SMILES	SENP1 inh	MPTP block	EBI2 antag	GRIN3A LBD mod	SENP1 inh conf	SENP1 kin conf	others
CC(C)(C)N=Cc1c(O)ccc2oc3c(c12)CCCC3	31*	0	-9	0	4	0
O=C1Nc2ccccc2Oc2cc([N+](=O)[O-])cc(Oc3ccccc3)c21	59*	31	39	-18	16	8
CCOC(=O)N1CCN(S(=O)(=O)c2ccc(C(=O)NNc3nc4c(C)cccc4s3)cc2)CC1	35*	3	-9	-26	25	42*
CCN(CC)c1ccc(N=C2C=CC(=O)C=C2NC(C)=O)cc1	66*	10	-11	-2	14	12
CCCN1C(=O)/C(=C\c2ccncc2)SC1=Nc1ccccc1	-4	1	24	9	nt	nt
CN(C)S(=O)(=O)c1ccc2nnn(OCC(=O)NC3CCS(=O)(=O)C3)c2c1 (centres undefined)	0	-1	-5	1	nt	nt
CN(C)C(=O)c1cc2cc(Br)ccc2s1	1	0	4	0	nt	nt
Cc1ccc(S(=O)(=O)/N=C(/Nc2ccc3[nH]c(=O)[nH]c3c2)c2ccc(F)cc2)cc1	-1	0	2	-1	nt	nt
Cc1ccc(S(=O)(=O)CC(=O)c2cc3cccc(C)c3oc2=O)cc1	-30	-1	4	-2	nt	nt
Nc1ccc2c(c1)C(=O)N(CCCC(=O)O)C2=O	74*	-1	-22	4	56*	28
COC(=O)Nc1sc2c(c1C(N)=O)CCC(C)C2 (centres undefined)	41*	-1	-12	1	-8	2
Cc1ccnc(NC(=O)CCC(=O)c2cc(C)sc2C)c1	38*	-2	8	2	15	13
Cc1cc(NC(=O)CSc2nc3c(C)ccc(C)c3cc2C#N)no1	68*	-1	2	-1	15	12
COc1ccc(C(C(=O)NC2CCCC2)N(C(=O)c2ccco2)c2ccccc2C(C)=O)cc1OC (centres undefined)	1	0	-4	1	nt	nt
O=C(Nc1ccc(Cl)cc1)N1CCC(c2nc(-c3ccc(F)cc3)no2)CC1	2	90*	53*	8	nt	nt	Rh123 counter=76*;EBI2 antag conf=33;EBI2 agonist=2;bGal cs=7
O=C(Nc1ccccc1C(=O)N/N=C/c1ccco1)c1ccc(F)cc1	-6	-1	-4	-4	nt	nt
O=C(N/N=C/c1ccccc1O)c1ccc2c(c1)OCO2	-13	0	6	nt	nt	nt
